# Assay outcomes (PubChem BioAssay)
# Rows were chosen to be rich in hits. Some 3.1% of all compounds tested hit in one or more screens of this group.
# miR-122 sensor: miR-122 inhibition in Huh7 cells; activation (reporter increase), % at 12.5 µM; Huh7 miR-122 Renilla luciferase sensor, 48 h; neutral wells = 0, positive control = 100; hit rate 0.3% among 340,000; AID 602342;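 active = mean replicate activation score at least 90 and every replicate individually at or above 90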;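 note: higher luciferase means less miR-122 activity so hits act as miR-122 inhibitors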
# INS-1E GSIS act: GLuc luminescence reporter in INS-1E cells, primary screen for activators of glucose-dependent secretion of insulin. INS-1E GLuc reporter insulin secretion, 2-3 h. activation, % at 16.6 µM. hit rate 0.61% among 370,000. AID 743287;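 active = lowest replicate activation of at least 40%, so every replicate reaches that level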;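 note: 0% = median of neutral control wells and 100% = median of IBMX positive control wells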
# Ecoli rRNA inh: inhibitors of bacterial rRNA selective over humanized ribosomes; E. coli WT GFP vs humanized-ribosome RFP mutants, fluorescence, 24 h; stronger effect = lower value; DMSO median 0, no signal -100; GFP signal change (wild-type ribosome), % (concentration not given with the values); hit rate 1.6% among 350,000;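 active = significant combined selectivity score with lowered wild-type GFP, culture density cut under 30%, mutant RFP and density less affected; inactive = any of these conditions unmet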
# CFTR F508del cor: CFTR F508del correction in bronchial cells | CFBE cells, YFP halide quenching; stimulated with forskolin plus potentiator P3; % fluorescence drop versus neutral controls | hit rate 0.36% among 350,000 | AID 720511 | activity (quench increase), % at 7.58 µM;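 active = mean added fluorescence quench of at least 8% versus neutral control, with both replicates also reaching 8%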;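 note: cells transiently co-express mutant CFTR-F508del with the halide-sensitive YFP; corrector assay measuring rescue of mutant channel to the surface after 24 h compound exposure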
# Cneo AK release: causes C. neoformans cell lysis. adenylate kinase release luminescence, 4 h; normalised: neutral wells 0, clomiphene wells 100. lysis activity, % at 15 µM. hit rate 0.2% among 360,000. AID 651654;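 active = mean lysis activity across replicates of at least 80%, whatever share of replicates individually reach that level; inactive = mean lysis activity below 80%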
#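 read-out = cell lysis signal | test system = log-phase Cryptococcus neoformans yeast cells | input = cells at 5 × 10^6 per mL | medium = fresh YPD growth medium | signal = luminescent adenylate kinase detection reagent | timing = 4 h at 37 °C static, read 1 h later | dosing = single dose | controls = Clomiphene as positive lysis control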
# Env fusion inh: HIV envelope-mediated fusion inhibition. inhibition, % at 12.3 µM. HeLa-JRFL Env/CEM21 cell fusion, luciferase. AID 651610. hit rate 1.1% among 360,000;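 active = mean replicate inhibition score of at least 50 and every replicate individually at or above 50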;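 note: 0% = plate neutral controls and 100% = maraviroc near 300 nM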
# Numbers without * were called inactive; i = inactive; x = no result shown; [ ] = dose if it differs, or a comment.
SMILES,miR-122 sensor,INS-1E GSIS act,Ecoli rRNA inh,CFTR F508del cor,Cneo AK release,Env fusion inh
O=C(Nc1cccc(S(=O)(=O)N2CCCCC2)c1)c1ccc(Cl)nc1,1.3,-13.6,-23.8*,1.5,0.2,2.8
CCOC(=O)C[N+](C)(C)CCOC1CC2CCC1(C)C2(C)C (centres undefined),x,33.3,x,x,x,-15.5
Cc1ccc(Nc2nc(-c3sc(C)nc3C)cs2)cc1,11.0,14.4,-0.5,18.7*,-2.8,-194.0
CC(=O)Nc1nc(NCc2ccccc2Cl)n(-c2ccccc2)n1,x,77.0*,1.6,0.6,5.4,-6.3
CN(C)N1C(=O)CC(N2CCCCC2)C1=O (centres undefined),-4.5,4.5,-30.7*,1.6,-2.1,2.0
COCC(=O)Nc1ccc2c(c1)OC[C@@H](C)N(C(=O)c1ccccc1F)C[C@@H](C)[C@@H](OC)CN(C)C2=O,0.4[16.7 µM],4.4,1.9,-1.1,5.9,x
Cc1cccc(NC(=O)Nc2ccccn2)c1C,5.1,5.4,18.4,2.7,-0.7,-24.5
CCCCOc1ccc(C2(C)NC(=O)NC2=O)cc1 (centres undefined),-4.2,-7.5,-4.7,-0.8,-1.4,3.1
CN1CCN(C(=O)C[C@H]2CC[C@@H]3[C@H](COC[C@@H](O)CN3C(=O)Nc3ccc4c(c3)OCO4)O2)CC1,4.9[16.7 µM],-0.7,i,0.8,-0.5,10.1[16.7 µM]
COc1ccc(C2=Nn3c(nnc3-c3ccccc3C(F)(F)F)SC2)cc1OC1CCOC1 (centres undefined),x,74.9*,2.2,7.1,0.3,-20.9
COc1cccc(NC(=S)N(CCCN2CCC(C)CC2)Cc2cccs2)c1,x,11.0,8.7,2.3,-1.0,-1.0
COc1ccccc1-c1ccc2n(c1=O)C[C@H]1[C@H](CO)[C@@H](C(=O)N(C)C)N(CC3CCOCC3)[C@@H]21,2.2[16.7 µM],11.5,2.6,-1.7,0.9,x
Cc1cc(C)c(CN2CCN(C(=O)Cn3cnc4c(NCc5ccccc5)ncnc43)CC2)c(C)c1,-6.5,-53.2,-20.4,1.2,0.9,87.2*
O=c1cc(-c2ccccc2)oc2cc(O)ccc12,-17.4,4.4,5.4,-0.1,-5.8,x
O=C(CCCN1C(=O)C(c2ccccc2)Oc2cccnc21)Nc1cccc(F)c1 (centres undefined),6.7,-19.5,-27.4*,0.9,0.9,11.5
CO[C@H]1CC[C@@H]2CCOc3c(C#N)cccc3C(=O)N(C)C[C@H](OC)[C@@H](C)C(=O)N(C)C[C@@H]1O2,x,8.8,0.9,x,86.1*,0.2[16.7 µM]
COc1cc(C)c(S(=O)(=O)Nc2ccccc2F)cc1C,123.5*,34.3,x,x,1.0,x
COCCCNC(=O)Cc1c(C)c2c(cc(C)c3c(C(C)(C)C)coc32)oc1=O,90.2*,-52.1,-53.1,1.5,1.3,-295.4
CC(=O)c1ccc(N2CCN(Cc3nc(Cc4ccccc4)no3)CC2)cc1,x,-16.2,-11.7,-1.5,x,6.0
Cc1nc(N2CCOCC2)nc(N2CCCCC2)c1[N+](=O)[O-],x,7.1,x,x,x,-12.0
C[C@@H]1CN([C@@H](C)CO)C(=O)Cc2cc(NC(=O)Nc3ccc(C(F)(F)F)cc3)ccc2O[C@@H]1CN(C)Cc1ccc(-c2ccccc2)cc1,17.7[16.7 µM],4.4,1.0,1.8,-0.5,2.2[16.7 µM]
O=C(NNC(=O)c1cccc2ccccc12)c1ccc(Br)cc1,1.1,x,-2.5,x,-1.1,-25.5
C[C@H]1CN([C@@H](C)CO)C(=O)c2cc(NC(=O)Nc3ccc(F)cc3)ccc2O[C@H]1CN(C)S(=O)(=O)c1cn(C)cn1,10.4[16.7 µM],1.9,-1.4,0.8,44.8,6.9[16.7 µM]
C[C@@H]1CN([C@H](C)CO)C(=O)c2cc(NS(=O)(=O)c3cccs3)ccc2O[C@H]1CN(C)Cc1ccc2c(c1)OCO2,8.8[16.7 µM],8.7,-2.5,-0.9,0.8,x
